# Results as given in ChEMBL document CHEMBL1821604, “Anticancer activity and cDNA microarray studies of a (RS)-1,2,3,5-tetrahydro-4,1-benzoxazepine-3-yl]-6-chloro-9H-purine, and an acyclic (RS)-O,N-acetalic 6-chloro-7H-purine” (Eur J Med Chem, 2011).
# How the values were obtained:
# MCF7 [1] = assay: Cytotoxicity against human MCF7 cells after 6 days by SRB colorimetric assay; assay type: functional, cell-based; conditions: MCF7, 144 h
# HT-29 [2] = assay: Upregulation of COL3A1 gene expression in human HT-29 cells at IC50 after 48 hrs by cDNA microarray technique relative to control; assay type: functional
# MCF7 [3] = assay: Down regulation of KIF3B gene expression in human MCF7 cells at IC50 after 48 hrs by cDNA microarray technique relative to control; assay type: functional
# Method in brief: (§1)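 Cells (8 × 10⁶) were cultured in DMEM with 10% heat-inactivated FBS at 37 °C under 5% CO₂. They were exposed for 48 h to compound at its IC₅₀, with DMSO-treated parallel cultures as controls (final DMSO ≤0.1% v/v). Total RNA was isolated by trizol/chloroform phase separation, RNeasy column cleanup and on-column DNase, then quantified by OD260/OD280. Expression was profiled by cDNA microarray relative to control.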
# MCF7 [4] = assay: Down regulation of PARK2 gene expression in human MCF7 cells at IC50 after 48 hrs by cDNA microarray technique relative to control; assay type: functional
# MCF7 [5] = assay: Down regulation of C21orf42 gene expression in human MCF7 cells at IC50 after 48 hrs by cDNA microarray technique relative to control; assay type: functional
# Method in brief: (§2)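 8 × 10⁶ cells exposed 48 h to compound at its IC50 concentration; total RNA isolated with trizol/chloroform and RNeasy columns including on-column DNase step; RNA quantified by OD 260/280; DMSO-treated cultures as control.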
# MCF7 [6] = assay: Down regulation of TSSK6 gene expression in human MCF7 cells at IC50 after 48 hrs by cDNA microarray technique relative to control; assay type: functional
# MCF7 [7] = assay: Down regulation of CHST9 gene expression in human MCF7 cells at IC50 after 48 hrs by cDNA microarray technique relative to control; assay type: functional; method in brief: as §2
# MCF7 [8] = assay: Down regulation of FLJ22955 gene expression in human MCF7 cells at IC50 after 48 hrs by cDNA microarray technique relative to control; assay type: functional; method in brief: as §1
# MCF7 [9] = assay: Down regulation of AF147723 gene expression in human MCF7 cells at IC50 after 48 hrs by cDNA microarray technique relative to control; assay type: functional; method in brief: as §2
# HT-29 [10] = assay: Upregulation of PMP22 gene expression in human HT-29 cells at IC50 after 48 hrs by cDNA microarray technique relative to control; assay type: functional
# HT-29 [11] = assay: Upregulation of AVIL gene expression in human HT-29 cells at IC50 after 48 hrs by cDNA microarray technique relative to control; assay type: functional
# HT-29 [12] = assay: Down regulation of FLJ10786 gene expression in human HT-29 cells at IC50 after 48 hrs by cDNA microarray technique relative to control; assay type: functional; method in brief: as §1
# HT-29 [13] = assay: Down regulation of KCNJ16 gene expression in human HT-29 cells at IC50 after 48 hrs by cDNA microarray technique relative to control; assay type: functional; method in brief: as §1
# HT-29 [14] = assay: Down regulation of CD1B gene expression in human HT-29 cells at IC50 after 48 hrs by cDNA microarray technique relative to control; assay type: functional; method in brief: as §2
# MCF7 [15] = assay: Upregulation of BTBD12 gene expression in human MCF7 cells at IC50 after 48 hrs by cDNA microarray technique relative to control; assay type: functional
# MCF7 [16] = assay: Upregulation of HOXB2 gene expression in human MCF7 cells at IC50 after 48 hrs by cDNA microarray technique relative to control; assay type: functional
# MCF7 [17] = assay: Down regulation of CORO2B gene expression in human MCF7 cells at IC50 after 48 hrs by cDNA microarray technique relative to control; assay type: functional; method in brief: as §2
# HT-29 [18] = assay: Down regulation of CKLFSF5 gene expression in human HT-29 cells at IC50 after 48 hrs by cDNA microarray technique relative to control; assay type: functional; method in brief: as §2
# HT-29 [19] = assay: Down regulation of HSPA1A gene expression in human HT-29 cells at IC50 after 48 hrs by cDNA microarray technique relative to control; assay type: functional; method in brief: as §1
# HT-29 [20] = assay: Down regulation of NIPSNAP3B gene expression in human HT-29 cells at IC50 after 48 hrs by cDNA microarray technique relative to control; assay type: functional
# HT-29 [21] = assay: Down regulation of PCSK9 gene expression in human HT-29 cells at IC50 after 48 hrs by cDNA microarray technique relative to control; assay type: functional
# HT-29 [22] = assay: Down regulation of STK19 gene expression in human HT-29 cells at IC50 after 48 hrs by cDNA microarray technique relative to control; assay type: functional
# HT-29 [23] = assay: Down regulation of PYCRL gene expression in human HT-29 cells at IC50 after 48 hrs by cDNA microarray technique relative to control; assay type: functional
# HT-29 [24] = assay: Down regulation of HNRPAB gene expression in human HT-29 cells at IC50 after 48 hrs by cDNA microarray technique relative to control; assay type: functional; method in brief: as §1
# HT-29 [25] = assay: Down regulation of HBZ gene expression in human HT-29 cells at IC50 after 48 hrs by cDNA microarray technique relative to control; assay type: functional; method in brief: as §1
# HT-29 [26] = assay: Down regulation of ACCN5 gene expression in human HT-29 cells at IC50 after 48 hrs by cDNA microarray technique relative to control; assay type: functional; method in brief: as §2
# HT-29 [27] = assay: Down regulation of MDGA1 gene expression in human HT-29 cells at IC50 after 48 hrs by cDNA microarray technique relative to control; assay type: functional
# MCF7 [28] = assay: Upregulation of AY232284 gene expression in human MCF7 cells at IC50 after 48 hrs by cDNA microarray technique relative to control; assay type: functional
# MCF7 [29] = assay: Upregulation of GALNT13 gene expression in human MCF7 cells at IC50 after 48 hrs by cDNA microarray technique relative to control; assay type: functional
# MCF7 [30] = assay: Upregulation of MYCN gene expression in human MCF7 cells at IC50 after 48 hrs by cDNA microarray technique relative to control; assay type: functional
# MCF7 [31] = assay: Upregulation of CITED1 gene expression in human MCF7 cells at IC50 after 48 hrs by cDNA microarray technique relative to control; assay type: functional
# MCF7 [32] = assay: Upregulation of GPR132 gene expression in human MCF7 cells at IC50 after 48 hrs by cDNA microarray technique relative to control; assay type: functional
# MCF7 [33] = assay: Down regulation of C11orf8 gene expression in human MCF7 cells at IC50 after 48 hrs by cDNA microarray technique relative to control; assay type: functional; method in brief: as §2
# MCF7 [34] = assay: Down regulation of THC2438856 gene expression in human MCF7 cells at IC50 after 48 hrs by cDNA microarray technique relative to control; assay type: functional
# HT-29 [35] = assay: Down regulation of GK001 gene expression in human HT-29 cells at IC50 after 48 hrs by cDNA microarray technique relative to control; assay type: functional; method in brief: as §1
# HT-29 [36] = assay: Down regulation of GANAB gene expression in human HT-29 cells at IC50 after 48 hrs by cDNA microarray technique relative to control; assay type: functional; method in brief: as §1
# HT-29 [37] = assay: Down regulation of SFRS5 gene expression in human HT-29 cells at IC50 after 48 hrs by cDNA microarray technique relative to control; assay type: functional
# HT-29 [38] = assay: Down regulation of PLCB4 gene expression in human HT-29 cells at IC50 after 48 hrs by cDNA microarray technique relative to control; assay type: functional
smiles,measurement,setting,value
COC(CN(c1ccccc1CO)S(=O)(=O)c1ccccc1[N+](=O)[O-])n1cnc2ncnc(Cl)c21 (racemic),IC50,MCF7 [1],3.25 µM
same,fold change (FC),HT-29 [2],4.72
same,fold change (FC),MCF7 [3],-2.14
same,fold change (FC),MCF7 [4],-2.2
same,fold change (FC),MCF7 [5],-2.31
same,fold change (FC),MCF7 [6],-2.43
same,fold change (FC),MCF7 [7],-2.53
same,fold change (FC),MCF7 [8],-2.65
same,fold change (FC),MCF7 [9],-2.66
same,fold change (FC),HT-29 [10],2.54
same,fold change (FC),HT-29 [11],2.46
same,fold change (FC),HT-29 [12],-2.04
same,fold change (FC),HT-29 [13],-2.21
same,fold change (FC),HT-29 [14],-2.32
same,fold change (FC),MCF7 [15],3.24
same,fold change (FC),MCF7 [16],2.74
same,fold change (FC),MCF7 [17],-2.01
O=C(OCC1c2ccccc2-c2ccccc21)N1CC(n2cnc3c(Cl)ncnc32)OCc2ccccc21 (racemic),fold change (FC),HT-29 [18],-2.19
same,fold change (FC),HT-29 [19],-2.2
same,fold change (FC),HT-29 [20],-2.21
same,fold change (FC),HT-29 [21],-2.32
same,fold change (FC),HT-29 [22],-2.34
same,fold change (FC),HT-29 [23],-2.36
same,fold change (FC),HT-29 [24],-2.45
same,fold change (FC),HT-29 [25],-2.84
same,fold change (FC),HT-29 [26],-2.98
same,fold change (FC),HT-29 [27],-3.92
same,fold change (FC),MCF7 [28],3.98
same,fold change (FC),MCF7 [29],3.23
same,fold change (FC),MCF7 [30],2.98
same,fold change (FC),MCF7 [31],2.73
same,fold change (FC),MCF7 [32],2.1
same,fold change (FC),MCF7 [33],-2.88
same,fold change (FC),MCF7 [34],-3.05
same,fold change (FC),HT-29 [35],-2.03
same,fold change (FC),HT-29 [36],-2.04
same,fold change (FC),HT-29 [37],-2.06
same,fold change (FC),HT-29 [38],-2.11
